# Results taken from ChEMBL document CHEMBL1121893, “N-Aralkyl substitution of 2-amino-5,6- and -6,7-dihydroxy-1,2,3,4-tetrahydronaphthalenes. 1. Cardiac and pressor/depressor activities” (J Med Chem, 1981).
# Calls of active or inactive are those of the source. The calls are words filed in the database; no cut-off is given here.
# Columns and labels:
# [1] = species: Canis familiaris; assay: Cardioselectivity expressed as change in blood pressure for 100% increase in right ventricular contractile force in dogs; assay type: functional, Canis lupus familiaris
# How it was run: (§1)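 Mongrel dogs of either sex, anesthetized with pentobarbital sodium (30 mg/kg iv) and ventilated. Femoral-artery blood pressure, heart rate and right ventricular contractile force were recorded, the force by strain gauge with the muscle stretched to 140% of in situ length. After 30 min equilibration, iv bolus doses in saline with 0.5 mg/mL bisulfite were doubled until contractile force rose 100%. Peak responses were taken.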
# [2] = species: Canis familiaris; assay: Cardioselectivity expressed as change in blood pressure for 50% increase in right ventricular contractile force in dogs; assay type: functional, Canis lupus familiaris
# How it was run: (§2)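 Mongrel dogs of either sex, pentobarbital sodium anaesthesia (30 mg/kg iv, supplemented as needed), ventilated. Femoral arterial BP recorded, drugs given into a forelimb vein as iv boluses in saline with 0.5 mg/mL sodium bisulfite. Right ventricular CF measured by Walton-Brodie strain gauge. Peak response taken per dose, doses raised in 2-fold steps until CF rose 100%. HR and BP changes read at 50% and 100% CF increase. Means ± SEM.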
# [3] = species: Canis familiaris; assay: Ionotropic selectivity expressed as change in heart rate for 50 percent increase in right ventricular contractile force in dogs; assay type: functional, Canis lupus familiaris; how it was run: as §2
# [4] = species: Canis familiaris; assay: Inotropic potency expressed as 100 percent increase in right ventricular contractile force in dogs; assay type: functional, Canis lupus familiaris, Heart right ventricle; how it was run: as §1
# [5] = species: Canis familiaris; assay: Inotropic potency expressed as 50 percent increase in right ventricular contractile force in dogs; assay type: functional, Canis lupus familiaris, Heart right ventricle; how it was run: as §2
# [6] = species: Cavia porcellus; assay: (§3) Effective concentration for increasing potency rate in guinea pig isolated right atria; assay type: functional
# How it was run: (§4)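 Isolated guinea pig left and right atria, field stimulated with 5 ms pulses and allowed to stabilise 60 min with periodic washing. An isoproterenol cumulative concentration-response curve was run first, tissues washed, then a cumulative curve with the test compound. Force was read in both atria and rate in right atria. Intrinsic activity = maximal response ÷ isoproterenol maximum. EC20 was given where EC50 was not reached. Means ± SE.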
# [7] = species: Cavia porcellus; assay: Compound was tested for relative intrinsic activity in guinea pig isolated atrium right atria; assay type: functional, Cardiac atrium; how it was run: as §4
# [8] = species: Canis familiaris; assay: Ionotropic selectivity expressed as change in heart rate for 100 percent increase in right ventricular contractile force in dogs; assay type: functional, Canis lupus familiaris; how it was run: as §1
# [9] = species: Cavia porcellus; assay: Compound was tested for or relative intrinsic activity in guinea pig isolated atrium left atria; assay type: functional, Cardiac atrium; how it was run: as §4
# [10] = species: Cavia porcellus; assay: (§5) Effective concentration for increasing potency force in guinea pig isolated left atria; assay type: functional
# [11] = species: Cavia porcellus; assay: Effective concentration for increasing potency in guinea pig isolated right atria; assay type: functional; how it was run: as §4
# [12] = species: Cavia porcellus; assay: as §3; assay type: functional; remark: listed apart in the source
# How it was run: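 Isolated atria were stabilized 60 min with periodic washing. A cumulative isoproterenol concentration-response curve was run, then washed out. A cumulative curve with the test compound followed. The EC50 was derived, or EC20 where 50% was not reached. Intrinsic activity is the maximal response relative to isoproterenol maximum.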
# [13] = species: Cavia porcellus; assay: as §5; assay type: functional; how it was run: as §4; remark: listed apart in the source
# [14] = Percentage increase in contractile force was determined by the effect of DMI (desmethylimipramine, 1 mg/kg, iv) at 50 ug/kg
# [15] = species: Canis familiaris; assay: Cardioselectivity expressed as change in blood pressure for 100% increase in right ventricular contractile force in dogs; CF(100) levels not obtained; assay type: functional, organism-based; conditions: Canis lupus familiaris; how it was run: as §2
# [16] = species: Canis familiaris; assay: Ionotropic selectivity expressed as change in heart rate for 100 percent increase in right ventricular contractile force in dogs; CF(100) levels not obtained; assay type: functional, organism-based; conditions: Canis lupus familiaris; how it was run: as §2
# [17] = species: Canis familiaris; assay: Inotropic potency expressed as 100 percent increase in right ventricular contractile force in dogs; CF(100) levels not obtained; CF(100) levels not obtained; assay type: functional, organism-based; conditions: Canis lupus familiaris; Heart right ventricle; how it was run: as §2
# [18] = species: Canis familiaris; assay: Cardioselectivity expressed as change in blood pressure for 100% increase in right ventricular contractile force in dogs; CF(100) level not obtained; assay type: functional, organism-based; conditions: Canis lupus familiaris; how it was run: as §2
# [19] = species: Canis familiaris; assay: Ionotropic selectivity expressed as change in heart rate for 100 percent increase in right ventricular contractile force in dogs; CF(100) level not obtained; assay type: functional, organism-based; conditions: Canis lupus familiaris; how it was run: as §2
# [20] = species: Canis familiaris; assay: Inotropic potency expressed as 100 percent increase in right ventricular contractile force in dogs; CF(100) level not obtained; assay type: functional, organism-based; conditions: Canis lupus familiaris; Heart right ventricle; how it was run: as §2
# [21] = species: Canis familiaris; assay: Inotropic potency expressed as 100 percent increase in right ventricular contractile force in dogs; CF(100) levels not obtained; assay type: functional, organism-based; conditions: Canis lupus familiaris; Heart right ventricle; how it was run: as §2
Compound,BP [1],BP [2],HR [3],Potency [4],Potency [5],EC50 [6],RIA [7],HR [8],RIA [9],EC50 [13],also measured
CC(CCc1ccc(O)c(O)c1)NC1CCc2cc(O)c(O)cc2C1 (centres undefined),-11 mmHg,-36 mmHg,20 beats min-1,109 nM/kg,24.6 nM/kg,1200 nM,0.35,45 beats min-1,–,–,–
CC(CCc1ccc(O)cc1)NC1CCc2cc(O)c(O)cc2C1 (centres undefined),60 mmHg,13 mmHg,-3 beats min-1,410 nM/kg,140 nM/kg,–,0.15,19 beats min-1,0.38,–,EC20 [10]: 2700 nM; EC20 [11]: > 110000 nM
Oc1cc2c(cc1O)CC(NC1CCc3cc(O)c(O)cc3C1)CC2 (centres undefined),84 mmHg,78 mmHg,31 beats min-1,2650 nM/kg,961 nM/kg,–,0.08,62 beats min-1,0.38,–,EC20 [10]: 2400 nM; EC20 [12]: > 110000 nM
CC(Cc1ccc(O)c(O)c1)NC1CCc2cc(O)c(O)cc2C1 (centres undefined),–,-39 mmHg,-5 beats min-1,27 nM/kg,11.4 nM/kg,–,0.69,4 beats min-1,0.95,280 nM,EC50 [11]: 2200 nM
CC(CCc1ccc(O)cc1)NCCc1ccc(O)c(O)c1 (centres undefined) [DOBUTAMINE],4 mmHg,3 mmHg,3 beats min-1,13.2 nM/kg,4.1 nM/kg,470 nM,0.9,17 beats min-1,1.12,150 nM,–
CC(CCc1ccc(O)cc1)NC1CCc2c(ccc(O)c2O)C1 (centres undefined),-61 mmHg,-51 mmHg,20 beats min-1,196 nM/kg,27.7 nM/kg,1800 nM,0.78,41 beats min-1,1.11,730 nM,–
NC1CCc2cc(O)c(O)cc2C1 (centres undefined),61 mmHg,29 mmHg,-12 beats min-1,457 nM/kg,173 nM/kg,33000 nM,0.61,21 beats min-1,1.06,2500 nM,Increase [14]: 5%
Oc1ccc(CCNC2CCc3cc(O)c(O)cc3C2)cc1O (centres undefined),72 mmHg,50 mmHg,11 beats min-1,189 nM/kg,85 nM/kg,–,0.67,30 beats min-1,0.84,1500 nM,EC50 [11]: 16000 nM
NC1CCc2c(ccc(O)c2O)C1 (centres undefined),–,41 mmHg,11 beats min-1,–,410 nM/kg,38000 nM,0.69,–,1.05,4400 nM,BP [15]: inactive; HR [16]: inactive; Potency [17]: inactive; Increase [14]: 18%
CC(Cc1ccc(O)c(O)c1)NC1CCc2c(ccc(O)c2O)C1 (centres undefined),-54 mmHg,-42 mmHg,26 beats min-1,20.1 nM/kg,7.2 nM/kg,160 nM,0.87,40 beats min-1,1.02,250 nM,–
CC(C)NC1CCc2cc(O)c(O)cc2C1 (centres undefined),–,46 mmHg,9 beats min-1,–,1560 nM/kg,–,0.24,–,0.78,49000 nM,BP [18]: CF(100) level not obtained; HR [19]: CF(100) level not obtained; Potency [20]: CF(100) level not obtained; EC20 [11]: 200000 nM
NCCc1ccc(O)c(O)c1 [DOPAMINE],-5 mmHg,-15 mmHg,5 beats min-1,125 nM/kg,58.1 nM/kg,1500 nM,1,12 beats min-1,1.15,1700 nM,–
CC(C)NC1CCc2c(ccc(O)c2O)C1 (centres undefined),–,-66 mmHg,20 beats min-1,–,110 nM/kg,1700 nM,0.55,–,1.16,21000 nM,BP [15]: CF(100) levels not obtained; HR [16]: CF(100) levels not obtained; Potency [21]: CF(100) levels not obtained
CC(C)NCC(O)c1ccc(O)c(O)c1 (centres undefined) [ISOPROTERENOL],-27 mmHg,-17 mmHg,13 beats min-1,0.35 nM/kg,0.11 nM/kg,6.2 nM,1,35 beats min-1,1,3.2 nM,–
